Measurements: ChEMBL document CHEMBL1132476, “Design and synthesis of novel alpha(1)(a) adrenoceptor-selective antagonists. 1. Structure-activity relationship in dihydropyrimidinones” (J Med Chem, 1999)
“And” between values parts separate entries of the source, which are not always exact repeats. Equal values may be shown once.

Assays:
[1] = target: T1, Alpha-1B adrenergic receptor (Homo sapiens, UniProt P35368); test: In vitro binding affinity against Alpha-1B adrenergic receptor of cloned human receptor.
T1 sequence (P35368 whole entry): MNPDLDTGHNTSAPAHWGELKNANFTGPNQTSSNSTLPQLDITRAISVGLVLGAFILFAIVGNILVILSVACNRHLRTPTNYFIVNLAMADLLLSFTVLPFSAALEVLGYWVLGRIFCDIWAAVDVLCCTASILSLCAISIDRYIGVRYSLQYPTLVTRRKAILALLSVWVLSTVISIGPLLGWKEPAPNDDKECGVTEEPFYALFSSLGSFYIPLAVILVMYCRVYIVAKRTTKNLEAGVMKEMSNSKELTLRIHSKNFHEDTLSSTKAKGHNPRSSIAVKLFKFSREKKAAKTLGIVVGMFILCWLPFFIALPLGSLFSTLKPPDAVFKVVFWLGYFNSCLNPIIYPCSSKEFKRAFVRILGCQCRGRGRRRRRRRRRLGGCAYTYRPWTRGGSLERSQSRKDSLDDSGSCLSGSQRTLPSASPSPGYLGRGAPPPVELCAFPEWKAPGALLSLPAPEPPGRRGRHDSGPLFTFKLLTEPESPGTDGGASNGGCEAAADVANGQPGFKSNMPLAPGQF

[2] = target: T2, Alpha-1D adrenergic receptor (Homo sapiens, UniProt P25100); test: In vitro binding affinity against Alpha-1D adrenergic receptor of cloned human receptor.
T2 sequence (P25100 whole entry): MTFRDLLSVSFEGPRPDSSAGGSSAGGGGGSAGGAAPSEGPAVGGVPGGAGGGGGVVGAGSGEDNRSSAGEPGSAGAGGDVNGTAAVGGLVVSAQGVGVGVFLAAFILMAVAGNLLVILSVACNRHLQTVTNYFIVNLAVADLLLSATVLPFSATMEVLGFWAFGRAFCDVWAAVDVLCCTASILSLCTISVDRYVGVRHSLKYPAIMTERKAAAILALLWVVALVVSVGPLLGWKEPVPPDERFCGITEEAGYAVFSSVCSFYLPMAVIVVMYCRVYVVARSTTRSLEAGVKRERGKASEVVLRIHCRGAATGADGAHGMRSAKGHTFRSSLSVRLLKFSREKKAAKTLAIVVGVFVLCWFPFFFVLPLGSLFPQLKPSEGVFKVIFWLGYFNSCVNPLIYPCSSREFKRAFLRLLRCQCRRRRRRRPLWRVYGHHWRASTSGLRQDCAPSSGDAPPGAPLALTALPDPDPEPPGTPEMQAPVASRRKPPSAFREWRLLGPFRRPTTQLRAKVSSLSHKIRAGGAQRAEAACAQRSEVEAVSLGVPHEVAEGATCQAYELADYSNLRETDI

[3] = target: T3, Alpha-1A adrenergic receptor (Homo sapiens, UniProt P35348); test: In vitro binding affinity against Alpha-1A adrenergic receptor of cloned human receptor.
T3 sequence (P35348 whole entry): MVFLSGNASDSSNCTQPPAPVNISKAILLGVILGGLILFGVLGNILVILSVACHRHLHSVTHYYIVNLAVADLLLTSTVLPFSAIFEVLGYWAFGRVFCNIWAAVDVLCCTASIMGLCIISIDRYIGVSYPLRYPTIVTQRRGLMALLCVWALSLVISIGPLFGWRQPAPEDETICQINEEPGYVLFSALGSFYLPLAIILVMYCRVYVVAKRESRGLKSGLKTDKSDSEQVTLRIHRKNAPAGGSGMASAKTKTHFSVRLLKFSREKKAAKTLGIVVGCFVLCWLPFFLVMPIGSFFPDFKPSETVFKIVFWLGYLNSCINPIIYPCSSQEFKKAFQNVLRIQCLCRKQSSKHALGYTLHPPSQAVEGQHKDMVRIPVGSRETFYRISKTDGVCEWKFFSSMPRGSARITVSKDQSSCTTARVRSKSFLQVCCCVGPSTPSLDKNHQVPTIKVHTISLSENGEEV

Canis familiaris = species on record: Canis familiaris; test: Antagonism against phenylephrine induced contractions in isolated prostate tissue of dog; format: functional, Canis lupus familiaris, Prostate gland
Method in brief: (§1)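 Isolated prostate strips (rat or dog) contracted with phenylephrine as agonist. Antagonist potency is expressed as Kb, derived from the shift in the agonist response by a previously published method.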

Homo sapiens = species on record: Homo sapiens; test: Antagonism against phenylephrine induced contractions in isolated prostate tissue of human; format: functional; settings: Prostate gland
[4] = target: T4, Alpha-1A adrenergic receptor (Rattus norvegicus, UniProt P43140); test: In vitro binding affinity against Alpha-1A adrenergic receptor in isolated prostate tissue of rat; format: tissue-based, Prostate gland
T4 sequence (P43140 whole entry): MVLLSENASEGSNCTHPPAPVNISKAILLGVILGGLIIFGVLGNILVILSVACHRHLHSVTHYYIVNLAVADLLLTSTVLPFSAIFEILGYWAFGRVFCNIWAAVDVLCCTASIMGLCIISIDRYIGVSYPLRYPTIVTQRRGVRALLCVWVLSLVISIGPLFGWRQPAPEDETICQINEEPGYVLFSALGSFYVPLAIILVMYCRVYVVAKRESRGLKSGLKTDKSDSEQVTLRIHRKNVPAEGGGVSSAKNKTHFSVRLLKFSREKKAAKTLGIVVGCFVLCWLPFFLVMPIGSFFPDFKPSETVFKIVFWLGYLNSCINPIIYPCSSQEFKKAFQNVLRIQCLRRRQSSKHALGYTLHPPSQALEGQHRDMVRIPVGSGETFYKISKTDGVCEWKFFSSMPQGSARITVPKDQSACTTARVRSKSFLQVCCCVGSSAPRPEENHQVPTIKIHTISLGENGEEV

Rattus norvegicus = species on record: Rattus norvegicus; test: Antagonism against phenylephrine induced contractions in isolated prostate tissue of rat; format: functional, Prostate gland
Method in brief: as §1

Compound | Ki [1] | Ki [2] | Ki [3] | Kb (Canis familiaris) | Kb (Homo sapiens) | Ki [4] | Kb (Rattus norvegicus)
COC(=O)C1=C(C)NC(=O)N(C(=O)NCCCN2CCC(C(=O)OC)(c3ccccc3)CC2)C1c1ccc(C)cc1 (centres undefined) | 77 nM | 220 nM | 8 nM | – | – | – | –
CCC1=C(C(=O)NC)C(c2ccc([N+](=O)[O-])cc2)N(C(=O)NCCCN2CCC(C(=O)OC)(c3ccccc3)CC2)C(=O)N1 (centres undefined) | 139 nM | 398 nM | 1.2 nM | – | – | – | –
CCC1=C(C(N)=O)C(c2ccc(F)cc2F)N(C(=O)NCCCN2CCC(C(=O)OC)(c3ccccc3)CC2)C(=O)N1 (centres undefined) | 340 nM | 440 nM | – | – | – | – | –
COC(=O)C1=C(C)NC(=O)N(C(=O)NCCCN2CCC(C(=O)OC)(c3ccccc3)CC2)C1c1ccc([N+](=O)[O-])cc1 (centres undefined) | 81 nM and 28 nM and 19 nM | 180 nM and 100 nM and 80 nM | 0.4 nM and 0.5 nM and 2.1 nM | – | – | – | –
COC(=O)C1=C(C)NC(=O)N(C(=O)NCCCN2CCC(C(=O)OC)(c3ccccc3)CC2)C1c1ccc(F)cc1 (centres undefined) | 78 nM | 180 nM | 1.2 nM | – | – | – | –
COC(=O)C1=C(C)NC(=O)N(C(=O)NCCCN2CCC(C(=O)OC)(c3ccccc3)CC2)C1c1cccc(Cl)c1 (centres undefined) | 50 nM | 180 nM | 1.1 nM | – | – | – | –
COC(=O)C1=C(C)NC(=O)N(C(=O)NCCCN2CCC(C(=O)OC)(c3ccccc3)CC2)C1c1ccc(Cl)cc1 (centres undefined) | 48 nM | 170 nM | 4.5 nM | – | – | – | –
COC(=O)C1(c2ccccc2)CCN(CCCNC(=O)N2C(=O)NC(C)=C(C(=O)O)C2c2ccc([N+](=O)[O-])cc2)CC1 (centres undefined) | 1600 nM | 2600 nM | 10 nM | – | – | – | –
COC(=O)C1=C(C)NC(=O)N(C(=O)NCCCN2CCC(c3ccccc3)(c3ccccc3)CC2)C1c1ccc([N+](=O)[O-])cc1 (centres undefined) | 27 nM | 120 nM | 5 nM | – | – | – | –
COC(=O)C1(c2ccccc2)CCN(CCCNC(=O)N2C(=O)NC(C)=C(C(N)=O)C2c2ccc([N+](=O)[O-])cc2)CC1 (centres undefined) | 100 nM | 140 nM | 0.7 nM | – | – | – | –
COC(=O)C1=C(C)NC(=O)N(C(=O)NCCCN2CCC(C(=O)OC)(c3ccccc3)CC2)C1c1cccc(F)c1 (centres undefined) | 67 nM | 150 nM | 1.5 nM | – | – | – | –
CCOC(=O)C1=C(C)NC(=O)N(C(=O)NCCCN2CCC(C(=O)OC)(c3ccccc3)CC2)C1c1ccc([N+](=O)[O-])cc1 (centres undefined) | 15 nM | 91 nM | 0.3 nM | – | – | – | –
COC(=O)C1=C(C)NC(=O)N(C(=O)NCCCN2CCC(C(=O)OC)(c3ccccc3)CC2)C1c1cccc(C)c1 (centres undefined) | 110 nM | 320 nM | 1.8 nM | – | – | – | –
CCC1=C(C(N)=O)C(c2ccc([N+](=O)[O-])cc2)N(C(=O)NCCCN2CCC(C(=O)OC)(c3ccccc3)CC2)C(=O)N1 (centres undefined) | – | – | – | 0.85 nM | 0.04 nM | 0.58 nM | 2 nM
CNC(=O)C1=C(C)NC(=O)N(C(=O)NCCCN2CCC(C(=O)OC)(c3ccccc3)CC2)C1c1ccc([N+](=O)[O-])cc1 (centres undefined) | 100 nM | 270 nM | 2.1 nM | – | – | – | –
COC(=O)C1=C(C)NC(=O)N(C(=O)NCCCN2CCC(C(=O)OC)(c3ccccc3)CC2)C1c1ccc(F)cc1F (centres undefined) | 88 nM | 180 nM | 0.2 nM | – | – | – | –
CCC1=C(C(=O)OC)C(c2ccc([N+](=O)[O-])cc2)N(C(=O)NCCCN2CCC(C(=O)OC)(c3ccccc3)CC2)C(=O)N1 (centres undefined) | 37 nM | 87 nM | 0.8 nM | – | – | – | –
COC(=O)C1=C(C)NC(=O)N(C(=O)NCCCN2CCC(C(=O)OC)(c3ccccc3)CC2)C1c1ccc2nonc2c1 (centres undefined) | 27 nM | 93 nM | 0.1 nM | – | – | – | –
